Screens deposited in PubChem BioAssay by Johns Hopkins Ion Channel Center.
Hits are enriched below; roughly 2.3% of the tested compounds scored in any of these assays.
TRPC4 agonist = TRPC4 (mouse) channel activation; AID 2237; 310,000 compounds, 0.49% hits; B-score at 10 µM; HEK293 TRPC4beta/mu-opioid, Fluo4 calcium fluorescence; stronger effect = higher value; Q9QUQ5;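 active = B-score above 5 SD of library B-scores, and initial fluorescence ratio not above library mean plus 5 SD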;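 note: positive B-score marks a calcium rise read as TRPC4 activation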
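Assay system: HEK293 stable line with TRPC4beta plus mu-opioid receptor. Times: dye 45 min RT, read 110 s. Measured by: kinetic Fluo4 calcium fluorescence. Measure: B score of integrated ratio. Controls: assay buffer as low control, maximal DAMGO as high control.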
TRPC6 act = activates the mouse TRPC6 cation channel; Q61143; HEK293-TRPC6 membrane potential dye fluorescence; stronger effect = higher value; B-score at 10 µM; 310,000 compounds, 0.13% hits; AID 2550;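 active = B-score of the integrated fluorescence ratio above library mean plus 3 SD, and starting fluorescence ratio within library mean plus 5 SD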;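 note: higher score means more depolarization so channel activation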
Target sequence (Q61143 whole entry, looked up): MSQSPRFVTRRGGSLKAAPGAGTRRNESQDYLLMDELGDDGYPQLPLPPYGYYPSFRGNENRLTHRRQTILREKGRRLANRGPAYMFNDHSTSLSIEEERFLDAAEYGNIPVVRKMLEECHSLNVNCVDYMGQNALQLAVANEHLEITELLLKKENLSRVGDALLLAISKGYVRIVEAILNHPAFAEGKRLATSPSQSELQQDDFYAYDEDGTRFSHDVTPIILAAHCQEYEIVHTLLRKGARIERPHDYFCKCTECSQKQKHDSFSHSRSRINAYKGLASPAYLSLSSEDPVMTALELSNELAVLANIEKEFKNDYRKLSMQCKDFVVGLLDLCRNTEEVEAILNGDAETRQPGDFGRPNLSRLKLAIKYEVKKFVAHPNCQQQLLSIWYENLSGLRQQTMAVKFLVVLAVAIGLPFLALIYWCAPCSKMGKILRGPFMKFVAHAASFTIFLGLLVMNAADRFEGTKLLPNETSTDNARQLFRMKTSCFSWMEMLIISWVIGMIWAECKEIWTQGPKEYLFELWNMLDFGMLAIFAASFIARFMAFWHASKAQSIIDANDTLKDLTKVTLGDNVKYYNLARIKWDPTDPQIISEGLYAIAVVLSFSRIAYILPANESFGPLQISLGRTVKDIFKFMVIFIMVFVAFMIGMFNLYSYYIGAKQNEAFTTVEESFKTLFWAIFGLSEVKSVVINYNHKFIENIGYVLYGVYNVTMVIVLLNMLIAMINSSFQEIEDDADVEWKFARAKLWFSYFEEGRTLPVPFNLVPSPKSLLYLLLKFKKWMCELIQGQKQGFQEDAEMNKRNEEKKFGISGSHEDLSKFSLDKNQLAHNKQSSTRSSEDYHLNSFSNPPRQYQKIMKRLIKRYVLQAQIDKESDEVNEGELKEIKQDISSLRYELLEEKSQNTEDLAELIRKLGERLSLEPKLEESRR
TRPC4 PAM = allosterically enhances the mouse TRPC4 cation channel | 310,000 compounds, 0.42% hits | HEK293 TRPC4beta/mu-opioid, DAMGO EC20, Fluo-4 Ca2+ flux; stronger effect = higher value | B-score at 10 µM | Q9QUQ5;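 active = B-score of calcium response area above 5 SD of library B-scores, with initial fluorescence ratio within 5 SD of library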;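 note: B-score of integrated fluorescence ratio over time as area under calcium response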
TRPC6 inhibitor = mouse TRPC6 channel inhibition. 310,000 compounds, 1.1% hits. HEK293-TRPC6, membrane potential dye, ACh-evoked depolarization; stronger effect = lower value. Q61143. B-score at 10 µM;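 active = B-score under library mean minus 3 SD, initial fluorescence not abnormally high, positive integrated signal ratio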;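 note: B-score derived from integrated fluorescence ratio over the kinetic read; more negative B-score means stronger inhibition of depolarization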
TRPC4 block = blocks the mouse TRPC4 cation channel | AID 2247 | Q9QUQ5 | HEK293 TRPC4beta/mu-opioid, DAMGO-evoked Fluo4 calcium flux; stronger effect = lower value | B-score at 10 µM | 300,000 compounds, 0.39% hits;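 active = B-score over 3 SD under the library average, no early fluorescence shift, positive overall ratio signal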
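Assay system: HEK293 cells with stable TRPC4beta plus mu-opioid receptor expression; Probe or stimulus: DAMGO in two steps, submaximal then maximal; Dosing: single-point compound dosing; Measured by: Fluo4 calcium-dye fluorescence, kinetic read; Read-out basis: B score from integrated Fluo4 fluorescence ratio.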
* = called active by the depositor; i = inactive.

SMILES	TRPC4 agonist	TRPC6 act	TRPC4 PAM	TRPC6 inhibitor	TRPC4 block
COC(=O)C1=C(COc2ccccc2)NC(=O)NC1c1ccc(Cl)cc1 (configuration not stated)	i	i	11*	i	i
CC1(C)CC(=O)c2c(nc3ccccc3c2N)C1	i	i	i	i	i
Cc1cc2ccccn2c1C(=O)c1cc([N+](=O)[O-])cc([N+](=O)[O-])c1	i	i	12*	i	i
COc1ccc(CNCCC(c2ccccc2)c2ccc3c(c2)OCO3)cc1 (configuration not stated)	125*	i	i	i	i
COc1ccc(NC(=O)[C@H](C)NC(=O)[C@@H]2Cc3ccccc3CN2C(=O)OC(C)(C)C)cc1	i	i	i	i	i
COc1ccc(-c2cc(C(F)(F)F)nc(N3CCN(C)CC3)n2)cc1	i	i	15*	i	i
Fc1ccc(-c2nn(-c3ccccc3)cc2CNCc2ccccc2)cc1	96*	i	i	i	i
COc1ccc(/C=C2\CCCC3C2=NN(C(=O)CSc2n[nH]c(N)n2)C3c2ccc(OC)cc2)cc1 (configuration not stated)	i	i	12*	i	i
CCOC(=O)C1CCN(c2nc3cc(OC)ccc3cc2C#N)CC1	i	i	i	i	i
CCOC(=O)C1CCN(C(=O)c2sc3ncnc(N4CCC(C)CC4)c3c2C)CC1	i	i	i	i	i
CCN(C(=O)COC(=O)c1nc(Cl)ccc1Cl)C1CCS(=O)(=O)C1 (configuration not stated)	i	i	i	i	i
CC(C)NC(=S)N1CCN(C/C=C/c2ccccc2)CC1	i	i	i	i	-6*
Cc1cc(=O)oc2c(CN3CC(C)OC(C)C3)c(O)c(Cl)cc12 (configuration not stated)	i	i	i	i	i
CCOC(=O)c1c(N)sc(C(O)(C(F)(F)F)C(F)(F)F)c1-c1ccccc1	i	i	i	i	-7*
Clc1ccc(OCCN2CCCCC2)cc1Cl	i	i	26*	i	i
CN1C2C=C(N(CCc3c[nH]c4ccccc34)C(=O)c3ccc(Cl)cc3)CC1CC2 (configuration not stated)	88*	i	i	i	-6*
O=C(Cc1cccc(F)c1F)NC1CCCN(Cc2ccc(Cl)cc2)C1 (configuration not stated)	106*	i	i	i	i
O=C(N/N=C/c1cccc2cccnc12)c1ccccc1O	i	i	i	i	i
CCOC(=O)c1c(NC(=O)COC(=O)c2ccccn2)sc(C(=O)N(C)C)c1C	i	i	i	i	i
CC(=O)N1N=C(c2ccc(Br)cc2)OC1(C)CC(=O)Nc1ccccc1 (configuration not stated)	i	i	15*	i	i
CCCCc1ccc(NC(=S)N2CCCC2)cc1	i	i	i	i	i
COCCN1CCN(c2c3c(nc4cc(-c5cccc(F)c5)nn24)CCC3)CC1	60*	i	11*	i	i
CCCn1c(N2CCN(S(=O)(=O)Cc3ccccc3)CC2)nc2ccccc21	i	i	22*	i	i
CCCC1=Nc2cc(C(=O)N3CCCC3)ccc2Sc2ccc(C)cc21	54*	i	i	i	i
COC(=O)[C@@H](Cc1c[nH]c2ccccc12)NC(=O)CCC(=O)c1ccc(F)cc1	i	i	i	i	i
SMILES	TRPC4 agonist	TRPC6 act	TRPC4 PAM	TRPC6 inhibitor	TRPC4 block
FC(F)(F)c1ccnc(N2CCN(Cc3cnc(-c4ccccc4)[nH]3)CC2)c1	i	i	i	i	-7*
CCOc1ccccc1CN1CCNC(=O)C1CC(=O)N(C)CCC1CCOCC1 (configuration not stated)	i	i	i	i	i
Cc1cc(C(C)(C)C)c(O)c(C)c1CC1=NCCN1	i	i	17*	i	i
CCN(CC)CCCN(C(=O)c1ccccc1C)c1nc(-c2ccc(OC)cc2)cs1	i	i	i	i	i
COc1cc(NC(N)=S)c(OC)cc1Cl	i	i	i	i	i
O=C(O)CCNc1nc(-c2ccccc2)c2cc(Br)ccc2n1	i	i	16*	i	i
COc1ccccc1CCNC(C)CCc1ccc(O)cc1 (configuration not stated)	i	i	i	i	i
Clc1ccc(-c2c[n+](Cc3ccc(Br)cc3)c3n2CCCCC3)cc1	i	i	i	i	i
CN1CCN(c2ccc(Cl)cc2NC(=O)/C=C/c2ccc(F)cc2)CC1	i	i	13*	i	i
CCCCN(CCCNC(=O)c1ccc(CS(=O)(=O)c2c(Cl)cccc2Cl)o1)Cc1ccccc1	i	i	i	i	i
CCCN(CCC)CCNC(=O)C1CCN(Cc2nc(-c3ccc(Cl)cc3)oc2C)CC1	i	i	i	-7.2*	i
Cn1ncc(C#N)c1/N=C/N(Cc1ccccc1)Cc1ccccc1	i	i	16*	i	i
Cc1ccccc1CSCCNC(=O)COc1ccc(Cl)cc1	i	i	i	i	i
COc1ccccc1OCCn1ccnc1	i	i	i	i	i
COc1ccc(C(=O)NC2CCN(CC(=O)NC3CCCCC3)CC2)cc1	i	i	i	i	-6*
COc1ccc(-c2noc(N3CCC(C(=O)NCCCN4CCCC(C)C4)CC3)n2)cc1 (configuration not stated)	i	i	10*	i	i
N#CC(C#N)=Cc1c[nH]c(=O)c(C#N)c1Nc1ccccc1	i	i	i	i	i
COc1cc2ccccc2nn1	i	i	i	i	i
COc1ccc(CCn2c(N)c(C#N)c3nc4ccccc4nc32)cc1OC	i	i	i	i	-6*
CC(C)(C)c1ccc(-c2nnc3sc(-c4ccccn4)nn23)cc1	i	i	85*	i	i
CCOc1ncccc1C(=O)N(CC)CC(=O)NCc1ccc(Cl)cc1	i	i	i	i	i
CCCOc1ccc(C(=O)NNC(=S)NC(C)=O)cc1	i	i	i	i	i
COC(=O)c1[nH]c2ccc(C)cc2c1NC(=O)CCN1CCN(C2CCCCC2)CC1	i	i	i	i	i
Cc1cc(N2CCN(C)CC2)nc2ccc(NC(=O)CCC(=O)NCCCOC(C)C)cc12	i	i	i	i	i
COc1ccc(C2NC(C(=O)O)Cc3c2[nH]c2ccccc32)cc1CN1CCN(c2ccc(F)cc2)CC1 (configuration not stated)	i	i	i	i	-6*
